Experimental data from ChEMBL document CHEMBL5678802, “Small-molecule p21-activated kinase inhibitor PF-3758309 is a potent inhibitor of oncogenic signaling and tumor growth” (Proc Natl Acad Sci U S A, 2010).
pIC50, pKi: −log10 of the molar value. Active and inactive are the calls of the source. The calls are words filed in the database; no cut-off is given here.

Columns and labels:
[1] = target: Serine/threonine-protein kinase Chk2 (Homo sapiens, UniProt O96017); experiment: Inhibition of human CHK2 assessed as inhibition constant in presence of ATP
[2] = tested on: NCI-H520; experiment: Antiproliferative activity against human NCI-H520 cells assessed as inhibition of cell proliferation incubated for 3 days by CellTiter-Glo Luminescent Cell Viability Assay; type: functional, cell-based; conditions: NCI-H520, 72 h
Procedure, shortened: (§1)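 Cells of each line were plated in 384-well plates on day 1 and exposed to compound from day 2 for 3 days. On day 5 all medium was aspirated. Viable cell number was read by CellTiter-Glo luminescence, which quantifies cellular ATP.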

[3] = tested on: HCT-116; experiment: Antitumor activity against human HCT-116 cells xenografted in nude mouse assessed as tumor growth inhibition at 7.5 mg/kg, po administered twice daily for 9 to 18 days relative to control; type: functional; conditions: time 9-18 day, read-out: TGI
[4] = Antiproliferative activity against human Hs 700T cells assessed as inhibition of cell proliferation incubated for 3 days by CellTiter-Glo Luminescent Cell Viability Assay; type: functional, cell-based; conditions: 72 h
Procedure, shortened: (§2)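 Cancer cell lines seeded in 384-well plates on day 1; compound added on day 2 and left for 3 days. On day 5 all medium was aspirated, and viable cells were quantified by CellTiter-Glo luminescence, which measures cellular ATP. Dose-dependent effects on proliferation were determined.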

[5] = tested on: HuP-T4; experiment: Antiproliferative activity against human HuP-T4 cells assessed as inhibition of cell proliferation incubated for 3 days by CellTiter-Glo Luminescent Cell Viability Assay; type: functional, cell-based; conditions: HuP-T4, 72 h; procedure, shortened: as §2
[6] = Antiproliferative activity against human GTL16S4 acquired resistance cells assessed as inhibition of cell proliferation incubated for 3 days by CellTiter-Glo Luminescent Cell Viability Assay; type: functional, cell-based; conditions: 72 h; procedure, shortened: as §2
[7] = target: T1, cGMP-dependent protein kinase 1 (Homo sapiens, UniProt Q13976); experiment: Inhibition of human PRKG1 assessed as inhibition constant in presence of ATP
T1 sequence (Q13976 whole entry): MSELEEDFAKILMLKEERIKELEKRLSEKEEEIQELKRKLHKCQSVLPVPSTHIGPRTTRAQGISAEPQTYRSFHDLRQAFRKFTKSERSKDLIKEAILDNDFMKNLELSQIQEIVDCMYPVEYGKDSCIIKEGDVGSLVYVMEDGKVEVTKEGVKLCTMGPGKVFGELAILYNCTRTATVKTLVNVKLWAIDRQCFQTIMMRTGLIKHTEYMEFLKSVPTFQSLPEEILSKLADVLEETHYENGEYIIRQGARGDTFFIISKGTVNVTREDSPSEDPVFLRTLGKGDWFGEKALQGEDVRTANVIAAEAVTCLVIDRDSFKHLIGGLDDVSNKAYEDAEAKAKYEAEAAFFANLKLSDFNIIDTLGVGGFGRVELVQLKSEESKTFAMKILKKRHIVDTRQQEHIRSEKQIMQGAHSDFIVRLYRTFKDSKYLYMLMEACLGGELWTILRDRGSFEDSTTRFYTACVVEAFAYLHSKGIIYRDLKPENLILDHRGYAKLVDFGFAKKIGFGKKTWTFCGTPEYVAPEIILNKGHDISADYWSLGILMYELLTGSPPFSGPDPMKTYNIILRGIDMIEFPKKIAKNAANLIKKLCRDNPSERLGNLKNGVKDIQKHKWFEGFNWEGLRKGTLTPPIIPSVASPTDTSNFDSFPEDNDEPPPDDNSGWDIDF

[8] = tested on: HCC1187; experiment: Antiproliferative activity against human HCC1187 cells assessed as inhibition of cell proliferation incubated for 3 days by CellTiter-Glo Luminescent Cell Viability Assay; type: functional, cell-based; conditions: HCC1187, 72 h; procedure, shortened: as §2
[9] = tested on: BT-474; experiment: Antiproliferative activity against human BT-474 cells assessed as inhibition of cell proliferation incubated for 3 days by CellTiter-Glo Luminescent Cell Viability Assay; type: functional, cell-based; conditions: BT-474, 72 h; procedure, shortened: as §2
[10] = Antiproliferative activity against human Panc 05.04 cells assessed as inhibition of cell proliferation incubated for 3 days by CellTiter-Glo Luminescent Cell Viability Assay; type: functional, cell-based; conditions: Panc 05.04, 72 h; procedure, shortened: as §1
[11] = tested on: MDA-MB-415; experiment: Antiproliferative activity against human MDA-MB-415 cells assessed as inhibition of cell proliferation incubated for 3 days by CellTiter-Glo Luminescent Cell Viability Assay; type: functional, cell-based; conditions: MDA-MB-415, 72 h; procedure, shortened: as §2
[12] = target: T2, Protein kinase C gamma type (Homo sapiens, UniProt P05129); experiment: Inhibition of human PKCgamma in presence of ATP relative to control; conditions: concentration not given here
[13] = tested on: HCT-116; experiment: Downregulation of camptothecin-induced phospho-S810-GEF-H1 level in human HCT-116 cells at 1 uM preincubated with compound for 15 mins followed by camptothecin stimulation and measured after 20 hrs by Western blot analysis; type: functional, cell-based; conditions: time 20.25 hrs
[14] = tested on: NCI-H23; experiment: Antiproliferative activity against human NCI-H23 cells assessed as inhibition of cell proliferation incubated for 3 days by CellTiter-Glo Luminescent Cell Viability Assay; type: functional, cell-based; conditions: NCI-H23, 72 h; procedure, shortened: as §1
[15] = tested on: HCT-116; experiment: Antitumor activity against human HCT-116 cells xenografted in nude mouse assessed as reduction in AKT1 phosphorylation at S473 residue at 15 to 150 mg/kg/day administered via pump for 18 hrs by Reverse-Phase protein array analysis; type: functional, organism-based; conditions: dose 15-150 mg/kg/day
[16] = tested on: NCI-H2087; experiment: Antiproliferative activity against human NCI-H2087 cells assessed as inhibition of cell proliferation incubated for 3 days by CellTiter-Glo Luminescent Cell Viability Assay; type: functional, cell-based; conditions: NCI-H2087, 72 h; procedure, shortened: as §1
[17] = target: T2, Protein kinase C gamma type; experiment: Inhibition of human PKCgamma in presence of ATP
[18] = tested on: Hs-578T; experiment: Antiproliferative activity against human Hs-578T cells assessed as inhibition of cell proliferation incubated for 3 days by CellTiter-Glo Luminescent Cell Viability Assay; type: functional, cell-based; conditions: 72 h; procedure, shortened: as §2
[19] = tested on: HCT-116; experiment: Induction of cell cycle arrest in human HCT-116 cells assessed as accumulation of cells at G2/M phase at 100 nM measured after 48 hrs by fluorescence activated cell sorter analysis (reference value: 19.78%); type: functional
[20] = tested on: NCI-H520; experiment: Inhibition of anchorage independent cell growth in human NCI-H520 cells incubated for 6 days by Alamar blue reagent based fluorescence plate reader analysis; type: functional; conditions: NCI-H520, 144 h
[21] = tested on: HCC4006; experiment: Inhibition of anchorage independent cell growth in human HCC4006 cells incubated for 6 days by Alamar blue reagent based fluorescence plate reader analysis; type: functional; conditions: HCC4006, 144 h
[22] = tested on: HCC1419; experiment: Antiproliferative activity against human HCC1419 cells assessed as inhibition of cell proliferation incubated for 3 days by CellTiter-Glo Luminescent Cell Viability Assay; type: functional, cell-based; conditions: HCC1419, 72 h; procedure, shortened: as §2
[23] = tested on: NCI-H1993; experiment: Inhibition of anchorage independent cell growth in human NCI-H1993 cells incubated for 6 days by Alamar blue reagent based fluorescence plate reader analysis; type: functional; conditions: NCI-H1993, 144 h
[24] = Inhibition of NF-kappaB signaling in HEK293T cells preincubated with compound for 0.5 hrs followed by TNFalpha stimulation and measured after 7 hrs by Steady-Glo luciferase assay; type: cell-based; conditions: Homo sapiens, HEK-293T
[25] = target: cGMP-dependent protein kinase 1 (Homo sapiens) (UniProt Q13976); experiment: Inhibition of human PRKG1 in presence of ATP relative to control; conditions: concentration not given here

Serine/threonine-protein kinase Chk2, sequence (O96017 whole entry): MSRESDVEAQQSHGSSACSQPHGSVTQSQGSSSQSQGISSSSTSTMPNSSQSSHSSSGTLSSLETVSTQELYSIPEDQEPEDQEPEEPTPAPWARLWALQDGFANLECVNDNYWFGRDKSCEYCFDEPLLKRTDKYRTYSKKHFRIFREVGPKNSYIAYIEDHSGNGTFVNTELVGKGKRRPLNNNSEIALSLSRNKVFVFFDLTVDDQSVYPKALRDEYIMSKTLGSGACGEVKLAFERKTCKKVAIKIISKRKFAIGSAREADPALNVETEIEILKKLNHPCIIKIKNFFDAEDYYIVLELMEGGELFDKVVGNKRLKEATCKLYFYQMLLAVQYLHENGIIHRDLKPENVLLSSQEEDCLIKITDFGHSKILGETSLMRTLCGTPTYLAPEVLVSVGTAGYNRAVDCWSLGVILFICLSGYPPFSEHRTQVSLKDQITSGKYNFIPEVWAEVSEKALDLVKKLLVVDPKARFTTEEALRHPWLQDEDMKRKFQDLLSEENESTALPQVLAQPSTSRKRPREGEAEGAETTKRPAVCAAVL

pKi [1]: 8.52
pIC50 [2]: 8.25
pKi [7]: 7.82
pIC50 [8]: 9.62
pIC50 [9]: 8.74
pIC50 [11]: 7.44
inhibition [12]: 92%
pIC50 [14]: 7.60
pIC50 [16]: 8.37
pIC50 [17]: 7.23
pIC50 [20]: 8.95
pIC50 [21]: 8.42
pIC50 [22]: 9.10
pIC50 [23]: 7.92
pIC50 [24]: 7.62
inhibition [25]: 97%
Structure (SMILES): Cc1nc(Nc2n[nH]c3c2CN(C(=O)N[C@H](CN(C)C)c2ccccc2)C3(C)C)c2sccc2n1 [PF-03758309]
inhibition in vivo at 7.5 mg/kg [3]: 64%
pIC50 [4]: 5.62
pIC50 [5]: 6.64
pIC50 [6]: 5.00
pIC50 [10]: 7.29
Activity [13]: Active
Activity [15]: Active
pIC50 [18]: 9.43
Activity [19]: 23.08%
